An excerpt weighted towards active compounds, which were near 3% of everything screened.
beta cell repl: inducers of beta-cell replication in MIN6 cells; 330,000 compounds, 0.29% hits; AID 2380; MIN6 cells proliferation, ATPlite luminescence, 48 h; cells starved in 0.2% serum; 100% = growth in 10% serum; proliferation, % at 10 µM;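 active means compounds whose signal lies at least 3.5 SD above the mean of all wells on their plate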;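 further: 0% = DMSO-treated cells in low-serum medium and 100% = 10% serum control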
Exocytosis inh: lytic granule exocytosis inhibition; 360,000 compounds, 0.66% hits; TALL-104 LAMP-1 surface exposure, flow cytometry; cells stimulated with thapsigargin and PMA; inhibition, % at 10 µM;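 active means inhibition above about 55%, limit read from the data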
UBC13 polyUb: blocks human UBC13 polyubiquitin chain formation. P61088. TR-FRET. inhibition, % at 20 µM. 330,000 compounds, 0.47% hits. AID 485273; in the data active means inhibition above about 45%, passing the limit was not always enough
iPSC survival up: enhancers of human iPSC single-cell survival; hiPSC single-cell survival, ATPlite luminescence; 100% = ROCK inhibitor wells, 0% = DMSO; survival enhancement, % at 20 µM; 360,000 compounds, 0.044% hits; AID 602274; in the data active means survival enhancement above about 18%;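 further: cells exposed to compounds for 16 hours before the ATP read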
Apaf-1 inh: human Apaf-1 inhibition; 330,000 compounds, 0.71% hits; inhibition, % at 20 µM; reconstituted apoptosome caspase-3 activity, DEVD-Rh110 fluorescence; O14727; active means inhibition of at least 40% at 20 µM;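 further: plate controls were DMSO wells for no effect and DEVD-CHO caspase inhibitor wells for full effect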
Target sequence (O14727 whole entry, looked up): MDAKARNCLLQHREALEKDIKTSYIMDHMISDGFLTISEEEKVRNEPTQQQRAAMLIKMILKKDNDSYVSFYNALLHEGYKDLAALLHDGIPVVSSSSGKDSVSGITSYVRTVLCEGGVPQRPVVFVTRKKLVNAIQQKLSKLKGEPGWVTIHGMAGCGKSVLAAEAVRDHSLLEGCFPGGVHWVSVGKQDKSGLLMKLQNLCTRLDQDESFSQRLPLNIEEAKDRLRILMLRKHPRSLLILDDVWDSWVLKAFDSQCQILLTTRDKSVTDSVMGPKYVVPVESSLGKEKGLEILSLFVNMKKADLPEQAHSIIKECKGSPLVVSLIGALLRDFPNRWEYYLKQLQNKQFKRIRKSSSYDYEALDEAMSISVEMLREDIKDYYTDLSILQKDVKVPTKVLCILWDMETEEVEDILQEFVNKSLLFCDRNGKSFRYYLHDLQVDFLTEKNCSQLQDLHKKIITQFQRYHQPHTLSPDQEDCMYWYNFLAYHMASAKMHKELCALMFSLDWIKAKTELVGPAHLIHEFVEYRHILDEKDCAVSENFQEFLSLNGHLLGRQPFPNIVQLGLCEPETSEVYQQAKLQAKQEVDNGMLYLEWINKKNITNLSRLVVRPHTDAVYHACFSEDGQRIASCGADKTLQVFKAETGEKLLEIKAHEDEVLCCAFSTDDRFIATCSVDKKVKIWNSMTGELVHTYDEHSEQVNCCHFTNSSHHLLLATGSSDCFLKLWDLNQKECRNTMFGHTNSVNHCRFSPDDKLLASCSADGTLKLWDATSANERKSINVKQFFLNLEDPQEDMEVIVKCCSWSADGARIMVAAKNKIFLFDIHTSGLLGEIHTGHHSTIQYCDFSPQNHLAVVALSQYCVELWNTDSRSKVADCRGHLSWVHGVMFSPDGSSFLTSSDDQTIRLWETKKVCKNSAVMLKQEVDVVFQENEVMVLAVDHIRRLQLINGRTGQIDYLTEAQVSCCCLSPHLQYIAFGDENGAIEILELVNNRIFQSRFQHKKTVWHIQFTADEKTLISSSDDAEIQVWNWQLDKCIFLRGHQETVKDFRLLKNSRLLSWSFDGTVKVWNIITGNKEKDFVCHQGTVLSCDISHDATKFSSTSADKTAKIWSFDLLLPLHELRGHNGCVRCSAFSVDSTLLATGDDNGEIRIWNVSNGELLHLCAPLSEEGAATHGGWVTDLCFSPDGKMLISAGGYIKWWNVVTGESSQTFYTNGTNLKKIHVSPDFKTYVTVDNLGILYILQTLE
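detection = Rh110 fluorescence intensity | test system = biochemical Apaf-1 apoptosome reconstitution | also added = cytochrome c and DEVD-Rh110 substrate | schedule = 30 min plus 50 min, RT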
MPTP block: inhibitors of mitochondrial permeability transition pore; inhibition, % at 10 µM; 360,000 compounds, 1.4% hits; AID 602449; isolated mouse mitochondria, Ca2+ swelling absorbance, 30 min;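 active means inhibition of 50% or more, scaled per plate between neutral and stimulator controls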;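 further: 0% = DMSO wells given calcium and 100% = 1 mM EGTA wells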
Rh123 counter: membrane potential counter-screen of mitochondrial pore inhibitors. shares compounds with MPTP block. isolated mitochondria, Rhodamine 123 fluorescence. inhibition, % at 10 µM. 5,000 compounds, 78% hits; in the data active means inhibition above about 22%;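 further: 0% = DMSO vehicle and 100% = positive control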
MPTP abs DR: dose response confirmation of mitochondrial permeability transition pore inhibitors; shares compounds with MPTP block; isolated mitochondria swelling, absorbance; IC50, µM; 780 compounds, 58% hits; AID 651561; in the data active means IC50 below about 20 µM
MPTP counter DR: counter-screen for mitochondrial permeability transition pore inhibitors, dose response | isolated mitochondria counterscreen, fluorescence read-out | AID 651564 | IC50, µM | 780 compounds, 49% hits | shares compounds with MPTP block; in the data active means IC50 below about 80 µM
* = called active by the depositor; i = inactive; . = no result shown.

SMILES	beta cell repl	Exocytosis inh	UBC13 polyUb	iPSC survival up	Apaf-1 inh	MPTP block	Rh123 counter	others
CCOC(=O)C1(C)CCCCN1C(=O)c1ccoc1 (stereo not drawn)	.	-1	.	-1	.	2	.
N#Cc1ccc(NC(=O)Nc2cccc(C#N)c2)cc1	.	34	.	0	.	72*	100*
COc1cc(/C=N/Nc2snc(SC)c2C#N)cc(OC)c1OC	0	46	4	0	-17	73*	75*
Cc1ccc(C)c(OCC(=O)Nc2nc3ccc([N+](=O)[O-])cc3s2)c1C	-6	2	5	2	3	76*	56*
O=C1c2ccccc2-c2nc3ccccc3cc21	-1	-5	-12	0	1	1	.
COc1ccc(OC)c(/C=N\NC(=O)c2ccc(-c3ccccc3)cc2)c1	1	-8	6	0	20	0	.
O=C(CSc1nc2ccc([N+](=O)[O-])cc2[nH]1)NC1CCCCCC1	-5	2	16	1	4	95*	80*
Cc1csc2c(N3CCN(C(=O)Nc4ccccc4)CC3)ncnc12	0	7	15	-1	-5	54*	24*
COc1ccccc1CNc1nc(NCc2ccccc2OC)c2sccc2n1	.	-2	.	2	.	85*	115*
O=C(Nc1ccccc1)Nc1nnc(SCc2ccc(Cl)cc2)s1	-3	27	-5	3	7	86*	33*
CCC(=NC(C)c1ccccc1)c1c(O)n(C)c(=O)n(C)c1=O (stereo not drawn)	-3	-2	3	-1	-3	67*	33*
O=C(/C=C/c1ccc(Br)cc1)NC(=O)c1ccccc1O	-5	12	-2	-2	17	102*	88*
COc1cc(CNC2CCCC2)cc(Cl)c1OCc1ccccc1Cl	-7	-1	30	-3	19	82*	-11
COc1cccc(CN(CCC(=O)O)Cc2cccc(OC)c2)c1	.	1	.	0	.	0	.
O=C(c1ccc(S(=O)(=O)c2ccccc2Cl)c([N+](=O)[O-])c1)N1CCCCCC1	-4	-6	6	-1	-4	79*	49*
CCOC(=O)c1sc(NC(=O)c2ccc(S(=O)(=O)N3CCCCC3)cc2)nc1-c1ccccc1	-2	1	18	2	9	50*	32*
O=c1oc2c(-c3ccc([N+](=O)[O-])cc3)cc(O)cc2s1	-5	2	-10	0	6	78*	55*
O=[N+]([O-])c1cccnc1N1CCC(c2cc(-c3ccc(Cl)cc3Cl)n[nH]2)CC1	-5	5	6	-2	21	-6	.
Oc1ccc(C[C@H]2CNCCN2CCc2cccc(F)c2)cc1	-4	11	0	2	0	0	.
COc1ccccc1NC(=S)NNC(=S)Nc1ccc(OC(F)F)cc1	1	3	3	-1	4	97*	81*
CCOC(=O)Cc1csc(NC(=O)Nc2cccc(Cl)c2)n1	-3	2	16	0	6	73*	86*
CCCCCCC(C)NC(=S)Nc1cc(S(=O)(=O)N(C)C)ccc1C (stereo not drawn)	-4	2	-2	5	13	64*	79*
Cc1cc(C(=O)C(C)OC(=O)c2cnccn2)c(C)n1-c1ccccc1 (stereo not drawn)	1	-8	-3	0	17	-1	.
CCOC(=O)NC(=O)/C(C#N)=N\Nc1cccc(Cl)c1	-6	8	-14	1	-10	93*	73*
O=C(NCc1cccs1)Nc1cccc(Cl)c1	-1	0	13	-2	-2	2	.
SMILES	beta cell repl	Exocytosis inh	UBC13 polyUb	iPSC survival up	Apaf-1 inh	MPTP block	Rh123 counter	others
CCOC(=O)C1(Cc2ccccc2)CCN(Cc2cnn(-c3ccccc3)c2)CC1	-4	1	13	3	21	62*	2	MPTP abs DR=15*;MPTP counter DR=33*
O=C(NC1CCCCC1)c1cc2ccccc2cc1O	-6	-3	-18	1	36	115*	49*
COc1cccc(/C=N/Nc2ccc([N+](=O)[O-])cc2)c1O	0	18	-49	0	13	2	.
COC(=O)c1cccc(NC(=O)Nc2ccc(Cl)c(Cl)c2)c1	-6	16	6	1	6	98*	70*
S=C(Nc1ccc(Oc2ccccc2)cc1)NC1CCCCCC1	.	-1	.	-2	.	96*	89*
Cc1cccc(C)c1NC(=O)CN1CCC(Cc2ccccc2)CC1	.	0	.	-1	.	1	.
Cc1ccc2ccc(C(Nc3ccccn3)c3ccccc3)c(O)c2n1 (stereo not drawn)	-6	3	-33	-2	11	1	.
Fc1ccccc1C1c2cccn2CCN1C(=S)Nc1ccc(Br)cc1 (stereo not drawn)	-6	2	11	0	3	101*	92*
O=c1cc(CSc2nc(NCc3ccc(Cl)cc3)c3ccccc3n2)nc2ccc(Cl)cn12	.	6	.	-1	.	-1	.
CC(=O)c1ccc(NC(=O)Nc2cccc(Cl)c2)cc1	-3	0	5	-4	7	101*	88*
CC1=CC2=NC(=O)/C(=C/c3cccs3)C(=N)N2O1	-3	-3	-5	0	0	1	.
COc1ccccc1OCCNC(=O)c1cccc(S(=O)(=O)N2CCN(C)CC2)c1	2	0	17	1	26	-1	.
c1ccc2c(c1)ccc1ccccc12	-2	-2	12	3	-6	2	.
O=C(CSc1nc2ccccc2n1CC(=O)NCc1ccccc1)NCc1ccco1	-4	3	3	-1	-15	-1	.
Cc1ccccc1C[n+]1cccc2ccccc21	2	-4	5	-2	-7	-2	.
COc1cc2cc(C(c3nnnn3C3CCCC3)N3CCCCC3)c(=O)[nH]c2cc1OC (stereo not drawn)	-3	-4	7	1	-22	-2	.
CCCCOc1ccc(/C=C/C(=O)Nc2ccc([N+](=O)[O-])cc2C)cc1	0	-2	-5	2	6	5	.
COc1ccc(OC)c(C2CC(=O)N3CN(c4cccc(Cl)c4C)CSC3=C2C#N)c1 (stereo not drawn)	0	-5	-24	1	17	-2	.
COc1ccc(CNC(=O)CCC(=O)Nc2nnc(C(F)(F)F)s2)cc1	3	-3	4	1	-4	0	.
Cc1ccc(Cl)cc1N1CCN(C(=O)c2cc3c(=O)[nH]c4ccccc4c3n2C)CC1	0	25	5	-2	-5	57*	-4	MPTP abs DR=>100;MPTP counter DR=>80

High-throughput results (PubChem)
